Measured values taken from ChEMBL document CHEMBL1125495, “Inhibitors of human renin with C-termini derived from amides and esters of alpha-mercaptoalkanoic acids” (J Med Chem, 1992).
One block for each compound: values may come before it.

How the values were obtained:
[1] = target: T1, Renin (Homo sapiens, UniProt P00797); assay: Inhibition of human plasma renin; assay type: cell-free
T1 sequence (P00797 whole entry): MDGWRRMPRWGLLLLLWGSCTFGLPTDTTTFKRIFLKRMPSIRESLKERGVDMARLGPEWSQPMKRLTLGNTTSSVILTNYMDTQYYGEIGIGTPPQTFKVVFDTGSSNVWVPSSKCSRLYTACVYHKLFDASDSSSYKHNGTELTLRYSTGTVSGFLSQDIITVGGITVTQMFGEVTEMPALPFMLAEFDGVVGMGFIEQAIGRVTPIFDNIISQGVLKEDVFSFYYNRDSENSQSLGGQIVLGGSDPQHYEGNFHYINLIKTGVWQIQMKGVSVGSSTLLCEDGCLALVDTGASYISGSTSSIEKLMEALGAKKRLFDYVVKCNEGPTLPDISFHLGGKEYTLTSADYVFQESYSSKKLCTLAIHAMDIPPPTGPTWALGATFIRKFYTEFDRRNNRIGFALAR

[2] = target: T2, Renin (Homo sapiens) (UniProt P00797); details: Cercopithecidae; Plasma; at 0.63 mg/kg
T2 sequence (whole entry): T1 sequence (P00797 whole entry)

[3] = test system: Rhesus monkey; assay: In vivo effect on heart rate(peak deltaHR) in sodium deficient rhesus monkeys after iv administration (dose 0.31 mg/kg).; assay type: functional, Cercopithecidae
In short: (§1)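 Conscious male and female rhesus monkeys (N = 2) with chronic arterial access ports for direct MAP and heart-rate monitoring, and venous catheters for dosing. Animals were kept on a low-sodium diet, given furosemide the evening before, and fasted 18 h before and during the study. Compound was given iv in 0.05% acetic acid/5% dextrose/H2O, 20 min after a vehicle control dose. Peak changes were averaged, and the hypotensive half-life was read from time plots.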

[4] = test system: Rhesus monkey; assay: Half life of hypotensive effect in sodium deficient rhesus monkeys after iv administration (dose 0.31 mg/kg).; assay type: functional, organism-based; design: dose 0.31 mg/kg; details: Cercopithecidae; in short: as §1
[5] = test system: Rhesus monkey; assay: In vivo effect on mean arterial pressure(peak deltaMAP) in sodium deficient rhesus monkeys after iv administration (dose 0.31 mg/kg).; assay type: functional, Cercopithecidae, Artery; in short: as §1
[6] = test system: Rhesus monkey; assay: In vivo effect on heart rate(peak deltaHR) in sodium deficient rhesus monkeys after iv administration (dose 0.43 mg/kg).; assay type: functional, Cercopithecidae; in short: as §1
[7] = test system: Rhesus monkey; assay: In vivo effect on mean arterial pressure(peak deltaMAP) in sodium deficient rhesus monkeys after iv administration (dose 0.43 mg/kg).; assay type: functional, Cercopithecidae, Artery; in short: as §1
[8] = target: T2, Renin (Homo sapiens); assay: In vivo inhibition of plasma renin activity in sodium deficient rhesus monkeys after iv administration (dose 0.43 mg/kg, determined at peak deltaMAP).; assay type: functional, organism-based; design: dose 0.43 mg/kg; details: Cercopithecidae, target entry is the homologue from another species, at 0.43 mg/kg
In short: (§2)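 Sodium-deficient rhesus monkeys (N = 2) were kept on a low-sodium diet, given furosemide the evening before, and fasted 18 h. Compound was given iv through a venous catheter in 0.05% acetic acid/5% dextrose/H2O, 20 min after vehicle. Blood was drawn periodically via an arterial access port for plasma renin activity. Percent inhibition was taken at peak ΔMAP.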

[9] = test system: Rhesus monkey; assay: Half life of hypotensive effect in sodium deficient rhesus monkeys after iv administration (dose 0.43 mg/kg).; assay type: functional, organism-based; design: dose 0.43 mg/kg; details: Cercopithecidae; in short: as §1
[10] = test system: Rhesus monkey; assay: In vivo effect on heart rate(peak deltaHR) in sodium deficient rhesus monkeys after iv administration (dose 0.26 mg/kg).; assay type: functional, Cercopithecidae; in short: as §1
[11] = test system: Rhesus monkey; assay: Half life of hypotensive effect in sodium deficient rhesus monkeys after iv administration (dose 0.26 mg/kg).; assay type: functional, organism-based; design: dose 0.26 mg/kg; details: Cercopithecidae; in short: as §1
[12] = test system: Rhesus monkey; assay: In vivo on mean arterial pressure(peak deltaMAP) in sodium deficient rhesus monkeys after iv administration (dose 0.26 mg/kg).; assay type: functional, Cercopithecidae, Artery; in short: as §1
[13] = target: T2, Renin (Homo sapiens); assay: In vivo inhibition of plasma renin activity in sodium deficient rhesus monkeys after iv administration (dose 0.26 mg/kg, determined at peak deltaMAP).; assay type: functional, organism-based; design: dose 0.26 mg/kg; details: Cercopithecidae, target entry is the homologue from another species, at 0.26 mg/kg; in short: as §2
[14] = target: T2, Renin (Homo sapiens); assay: In vivo inhibition of plasma renin activity in sodium deficient rhesus monkeys after iv administration (dose 0.34 mg/kg, determined at peak deltaMAP).; assay type: functional, organism-based; design: dose 0.34 mg/kg; details: Cercopithecidae, target entry is the homologue from another species, at 0.34 mg/kg
[15] = test system: Rhesus monkey; assay: Half life of hypotensive effect in sodium deficient rhesus monkeys after iv administration (dose 0.34 mg/kg).; assay type: functional, organism-based; design: dose 0.34 mg/kg; details: Cercopithecidae
[16] = test system: Rhesus monkey; assay: In vivo effect on heart rate(peak deltaHR) in sodium deficient rhesus monkeys after iv administration (dose 0.34 mg/kg).; assay type: functional, Cercopithecidae
[17] = test system: Rhesus monkey; assay: In vivo effect on mean arterial pressure(peak deltaMAP) in sodium deficient rhesus monkeys after iv administration (dose 0.34 mg/kg).; assay type: functional, Cercopithecidae, Artery

IC50 [1]: 4.2 nM
Compound: CC(C)(C)OC(=O)N[C@@H](Cc1ccccc1)C(=O)N[C@@H](Cc1c[nH]cn1)C(=O)N[C@@H](CC1CCCCC1)[C@@H](O)CS(=O)(=O)CC(=O)NC1C[N+]2([O-])CCC1CC2 (some centres not stated)

IC50 [1]: 77 nM
Compound: CC(C)CC(C(=O)NCCN1CCOCC1)S(=O)(=O)C[C@H](O)[C@H](CC1CCCCC1)NC(=O)[C@H](Cc1c[nH]cn1)NC(=O)[C@H](Cc1ccccc1)NC(=O)OC(C)(C)C (some centres not stated)

inhibition [2]: 86%
Compound: CN1CCN(C(=O)CSC[C@H](O)[C@H](CC2CCCCC2)NC(=O)[C@H](Cc2c[nH]cn2)NC(=O)[C@H](Cc2ccccc2)NC(=O)OC(C)(C)C)CC1
Peak deltaHR [3]: 4 beats min-1
T1/2 [4]: < 10 min
Peak deltaMAP [5]: -25 mmHg

IC50 [1]: 20 nM
Compound: CN1CCN(C(=O)CS(=O)(=O)C[C@H](O)[C@H](CC2CCCCC2)NC(=O)[C@H](Cc2c[nH]cn2)NC(=O)[C@H](Cc2ccccc2)NC(=O)OC(C)(C)C)CC1

The remaining lines, values behind:

Compound: CC(C)(C)OC(=O)N[C@@H](Cc1ccccc1)C(=O)N[C@@H](Cc1c[nH]cn1)C(=O)N[C@@H](CC1CCCCC1)[C@@H](O)CSCC(=O)NCCN1CCOCC1
Peak deltaHR [6]: -26 beats min-1
Peak deltaMAP [7]: -20.5 mmHg
inhibition [8]: 90%
T1/2 [9]: < 10 min

Compound: CC(C)CC(SC[C@H](O)[C@H](CC1CCCCC1)NC(=O)[C@H](Cc1cnc[nH]1)NC(=O)[C@H](Cc1ccccc1)NC(=O)OC(C)(C)C)C(=O)NCCN1CCOCC1 (some centres not stated)
IC50 [1]: 73 nM

Compound: CC(C)(C)OC(=O)N[C@@H](Cc1ccccc1)C(=O)N[C@@H](Cc1c[nH]cn1)C(=O)N[C@@H](CC1CCCCC1)[C@@H](O)CSCC(=O)NC1CN2CCC1CC2 (some centres not stated)
Peak deltaHR [10]: -18 beats min-1
T1/2 [11]: < 10 min
IC50 [1]: 29 nM
Peak deltaMAP [12]: -20 mmHg
inhibition [13]: 93%

Compound: CC(C)(C)OC(=O)N[C@@H](Cc1ccccc1)C(=O)N[C@@H](Cc1c[nH]cn1)C(=O)N[C@@H](CC1CCCCC1)[C@@H](O)CSc1nnnn1CCc1ccncc1
inhibition [14]: 95%
T1/2 [15]: < 10 min
Peak deltaHR [16]: 1 beats min-1
Peak deltaMAP [17]: -22 mmHg

Compound: CC(C)(C)OC(=O)N[C@@H](Cc1ccccc1)C(=O)N[C@@H](Cc1cnc[nH]1)C(=O)N[C@@H](CC1CCCCC1)[C@@H](O)CS(=O)(=O)CC(=O)NCCN1CCOCC1
IC50 [1]: 9.4 nM
